Source: ChEMBL document CHEMBL4261484, “Design, synthesis and anticonvulsant-analgesic activity of new N-[(phenoxy)alkyl]- and N-[(phenoxy)ethoxyethyl]aminoalkanols” (Medchemcomm, 2017)
Activity calls are given as the source filed them.

What was measured:
Mus musculus [1] = test: Anticonvulsant activity in mouse assessed as increase in electroconvulsive threshold at 10 mg/kg, ip by maximal electroshock seizure threshold test relative to control; assay type: functional
[2] = Neurotoxicity in ip dosed mouse assessed as motor impairment measured after 15 mins by rotarod test; settings: in vivo
Mus musculus [3] = test: Anticonvulsant activity in mouse assessed as current strength required to induce tonic hind-limb extension in 50% of the animals at 10 mg/kg, ip by maximal electroshock seizure threshold test (reference value: 6.05 to 8.13 mA); assay type: functional
Mus musculus [4] = test: Anticonvulsant activity in mouse assessed as protection against maximal electroshock-induced seizures at 100 mg/kg, ip; assay type: functional, organism-based
Outline: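 Mice dosed ip; maximal seizures induced by auricular electroshock (25 mA, 500 V, 50 Hz, 0.2 s). Endpoint: hind-limb tonic extension; animals without it scored protected. Read-out is number protected over number tested.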

Mus musculus [5] = test: Analgesic activity in mouse assessed as decrease in time of paw licking during phase 1 at 69 mg/kg, ip measured for 5 mins by formalin test relative to control; assay type: functional; design: scale not given: the % may be the effect or the level left
Outline: (§1)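 Formalin test in mice: 20 μL of 5% formalin injected intraplantarly into the right hind paw. Each mouse was observed alone in a glass beaker for 30 min. Time (s) spent licking or biting the injected paw was recorded at 0–5 min (acute phase) and 15–30 min (inflammatory phase).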

Mus musculus [6] = test: Anticonvulsant activity in ip dosed mouse assessed as protection against maximal electroshock-induced seizures; assay type: functional
Outline: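 Mice were dosed ip. Maximal seizures were induced by auricular electrodes (25 mA, 500 V, 50 Hz, 0.2 s). Absence of hind-limb tonic extension counted as protection. […] Motor impairment was scored on a 10 rpm rotarod, giving TD50 the same way.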

SH-SY5Y [7] = test: Potentiation of H2O2-induced cytotoxicity against human SH-SY5Y cells at 10^-8 to 10^-6 M after 72 hrs by LDH release assay; assay type: cell-based
Outline: (§2)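 SH-SY5Y cells in 1% FBS given 10^-8 to 10^-5 M for 72 h, with H2O2 (0.5 mM) added for the last 24 h. LDH released into medium measured at 490 nm and normalized to vehicle cells without H2O2. Dunnett's test after one-way ANOVA.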

Mus musculus [8] = test: Anticonvulsant activity in mouse assessed as current strength required to induce tonic hind-limb extension in 50% of the animals at 30 mg/kg, ip by maximal electroshock seizure threshold test (reference value: 6.05 to 8.13 mA); assay type: functional
SH-SY5Y [9] = test: Cytotoxicity against human SH-SY5Y cells 10^-8 to 10^-4 M after 72 hrs by LDH release assay; assay type: cell-based
Outline: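 SH-SY5Y cells grown in DMEM with 10% FBS, then seeded at 15000 per well in 1% FBS a day ahead. Treated with 10^-8 to 10^-4 M (water-dissolved) for 72 h, with vehicle controls and triton as positive control. LDH in medium read at 490 nm, expressed as % of vehicle-treated cells. Dunnett's test after one-way ANOVA.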

[10] = Protection index, ratio of TD50 for neurotoxicity in ip dosed mouse by rotarod test to ED50 for anticonvulsant activity in mouse by maximal electroshock seizure test; assay type: toxicity, organism-based; settings: in vivo, read-out: Ratio TD50/ED50
Mus musculus [11] = test: Toxicity in mouse at 60 mg/kg, ip measured during maximal electroshock seizure test; assay type: organism-based; settings: in vivo
[12] = Neurotoxicity in ip dosed mouse assessed as motor impairment measured for one min by rotarod test; assay type: toxicity, organism-based; settings: in vivo
Outline: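 Mice trained on an accelerating rotarod, then tested at least 24 h later after ip pretreatment, on a rod turning at 10 rpm. Neurotoxicity was scored as failure to stay on the rod for one minute. Read-out is mice impaired over mice tested.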

Mus musculus [13] = test: Toxicity in mouse at 80 mg/kg, ip measured during maximal electroshock seizure test; assay type: organism-based; settings: in vivo
Mus musculus [14] = test: Anticonvulsant activity in mouse assessed as protection against subcutaneous pentylenetetrazole-induced seizures by measuring latency time of tonic seizures at 100 mg/kg, ip measured for 30 mins post pentylenetetrazole challenge at 0.5 hrs after compound dosing (reference value: 562.8 to 614.9 secs); assay type: functional
Mus musculus [15] = test: Toxicity in mouse at 100 mg/kg, ip measured during maximal electroshock seizure test; assay type: organism-based; settings: in vivo
Mus musculus [16] = test: Neurotoxicity in mouse assessed as motor impairment by measuring loss of coordination at 69 mg/kg, ip measured for 60 secs by chimney test relative to control; assay type: toxicity, organism-based; settings: in vivo, 1 min
Outline: (§3)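 Mice dosed ip; trained, selected animals placed in a horizontal tube 25 cm long and 2.5 cm in diameter, then tube reversed so mice must climb out backward. Read-outs: escape time (s) ± SEM and % animals losing coordination versus control. Unpaired t test.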

Mus musculus [17] = test: Anticonvulsant activity in mouse assessed as increase in electroconvulsive threshold at 30 mg/kg, ip by maximal electroshock seizure threshold test relative to control; assay type: functional
SH-SY5Y [18] = test: Potentiation of H2O2-induced cytotoxicity against human SH-SY5Y cells at 10^-5 M after 72 hrs by LDH release assay; assay type: cell-based; settings: 10 µM; outline: as §2
Mus musculus [19] = test: Analgesic activity in mouse assessed as decrease in time of paw licking during phase 2 at 69 mg/kg, ip measured for 15 to 30 mins by formalin test relative to control; assay type: functional; design: scale not given: the % may be the effect or the level left; outline: as §1
Mus musculus [20] = test: Neurotoxicity in mouse assessed as motor impairment by measuring time of escaping from chimney at 69 mg/kg, ip measured for 60 secs (reference value: 8.87 +/- 1.79 secs); assay type: toxicity, organism-based; settings: in vivo, 1 min; outline: as §3
HepG2 [21] = test: Cytotoxicity against human HepG2 cells assessed as effect on cell viability at 10 to 250 uM after 24 hrs by MTT assay; assay type: cell-based; settings: hepg2, 24 h
Outline: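 HepG2 cells grown in MEM with 10% FBS (37 °C, 5% CO2) and seeded at 1 × 10^4. After overnight culture, exposed to 10–250 μM for 24 h. MTT for 3 h, formazan dissolved, OD 570 nm. Viability is % of control ± SEM from three independent experiments.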

[22] = Cytotoxicity against mouse CRL-2541 cells assessed as effect on cell viability at 10 to 250 uM after 24 hrs by MTT assay; assay type: cell-based
Mus musculus [23] = test: Toxicity in mouse assessed as effect on spontaneous activity at 69 mg/kg, ip measured for 30 mins by photoresistor actometer relative to control; assay type: organism-based; settings: in vivo, 0.5 h
Outline: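 Mice dosed ip; locomotor activity by photoresistor actometers counting light-beam interruptions. Each mouse was habituated 30 min in a cage, then crossings were counted over a 30 min session. Data are mean ± SEM and % change vs control; unpaired t test.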

Mus musculus [24] = test: Anticonvulsant activity in mouse assessed as protection against subcutaneous pentylenetetrazole-induced seizures at 100 mg/kg, ip measured for 30 mins post pentylenetetrazole challenge at 0.5 hrs after compound dosing relative to control; assay type: functional
SH-SY5Y [25] = test: Potentiation of H2O2-induced cytotoxicity against human SH-SY5Y cells at 10^-6 to 10^-5 M after 24 hrs by MTT assay; assay type: cell-based
HepG2 [26] = test: Cytotoxicity against human HepG2 cells assessed as effect on cell viability at 10 to 250 uM after 24 hrs by neutral red assay; assay type: cell-based; settings: hepg2, 24 h
Outline: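 HepG2 cells seeded at 5 × 10^4 per well, then after 24 h given medium with 10–250 μM for 24 h. Viability by neutral red staining, OD 570 nm. Results are % of control ± SEM, three independent experiments.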

SH-SY5Y [27] = test: Cytotoxicity against human SH-SY5Y cells 10^-8 to 10^-4 M after 24 hrs by MTT assay; assay type: cell-based
Mus musculus [28] = test: Anticonvulsant activity in mouse assessed as protection against subcutaneous pentylenetetrazole-induced seizures at 50 mg/kg, ip measured for 30 mins post pentylenetetrazole challenge at 0.5 hrs after compound dosing relative to control; assay type: functional
Mus musculus [29] = test: Anticonvulsant activity in mouse assessed as current strength required to induce tonic hind-limb extension in 50% of the animals at 2.5 mg/kg, ip by maximal electroshock seizure threshold test (reference value: 6.05 to 8.13 mA); assay type: functional
Mus musculus [30] = test: Anticonvulsant activity in mouse assessed as increase in electroconvulsive threshold at 2.5 mg/kg, ip by maximal electroshock seizure threshold test relative to control; assay type: functional

COC[C@@H](NC(C)=O)C(=O)NCc1ccccc1 [LACOSAMIDE]
Activity (Mus musculus [1]): >413.22%
TD50 at 0.25 h [2]: 42.5 mg/kg
Activity (Mus musculus [3]): >25 mA

Cc1cccc(OCCOCCN2CCCC(O)C2)c1C.Cl (centres undefined)
Activity (Mus musculus [4]): Active
Activity (Mus musculus [5]): 13.74%
ED50 (Mus musculus [6]): 68.7 mg/kg
Activity (SH-SY5Y [7]): Non-Toxic
Activity (Mus musculus [8]): 13.18 mA
Activity (SH-SY5Y [9]): Non-Toxic
selectivity ratio [10]: 1.77
Activity (Mus musculus [11]): Non-Toxic
TD50 at 1 min [12]: 122 mg/kg
Activity (Mus musculus [13]): Non-Toxic
Time (Mus musculus [14]): 564.8 s
Activity (Mus musculus [15]): Non-Toxic
Activity (Mus musculus [16]): 0%
Activity (Mus musculus [17]): 75.03%
Activity (SH-SY5Y [18]): Toxic
Activity (Mus musculus [19]): 64.59%
Time (Mus musculus [20]): 4.75 s
Activity (HepG2 [21]): Non-Toxic
Activity [22]: Non-Toxic
Activity (Mus musculus [23]): 14.98%
Activity (Mus musculus [24]): inactive
Activity (SH-SY5Y [25]): Toxic
Activity (HepG2 [26]): Non-Toxic
Activity (SH-SY5Y [27]): Non-Toxic

CCC1(C)CC(=O)NC1=O (centres undefined) [ETHOSUXIMIDE]
Activity (Mus musculus [28]): 123.94%
Time (Mus musculus [14]): 1470 s
Activity (Mus musculus [24]): 139.06%

O=C1NC(=O)C(c2ccccc2)(c2ccccc2)N1 [PHENYTOIN]
selectivity ratio [10]: 10.3
Activity (Mus musculus [29]): 7.46 mA
TD50 at 1 min [12]: 68.7 mg/kg
Activity (Mus musculus [30]): 23.31%
